Results collected from several papers.
Target: Casein kinase I isoform alpha (CSNK1A1, Homo sapiens, UniProt P48729)

SMILES	read-out	mode	method	tested at	quantity	value
Cn1cncc1[C@](O)(COc1ccc(C#N)cc1-c1ccc(OC(F)(F)F)cc1)c1ccc(C#N)cc1	cell-free assay	–	competition with immobilised ligand	1 µM	remaining binding	100%
COc1ncccc1-c1cnn2ccc(N3CCN(C(=O)OC(C)C)CC3)nc12	binding	–	competition with immobilised ligand	1 µM	remaining binding	100%
Cn1cc(-c2cc(F)cc(N3CCn4c(cc5c4CCCC5)C3=O)c2CO)cc(Nc2ccc(N3CCN(C4COC4)CC3)cn2)c1=O	enzyme activity	inhibitor	–	0.1 µM	inhibition	4%
Cc1nn(C)cc1-c1nc2c(N3CCN(Cc4ccc(Cl)cc4)CC3)c(Cl)cnc2[nH]1	binding	–	competition with immobilised ligand	1 µM	remaining binding	77%
Nc1ncc(-c2nc(N3CCOCC3)nc(N3CCOCC3)n2)c(C(F)F)n1	binding	–	competition with immobilised ligand	10 µM	remaining binding	72%
N#CC1(c2ccccn2)CCN(Cc2cc(C(=O)O)c(=O)n3ccccc23)CC1	cell-free assay	–	competition with immobilised ligand	1 µM	remaining binding	100%
Cn1cc(-c2cccc(N3CCc4c(sc5c4CC(C)(C)C5)C3=O)c2CO)cc(Nc2ccncn2)c1=O	enzyme activity	inhibitor	–	1 µM	inhibition	6%
O=c1[nH]c2ccccc2n1C1CCN(Cc2ccc(-c3[nH]c4cc5ncnc5cc4nc3-c3ccccc3)cc2)CC1	cell-free assay	–	–	0.5 µM	remaining signal	96%
